Results published in ChEMBL document CHEMBL1124860, “Purine derivatives as competitive inhibitors of human erythrocyte membrane phosphatidylinositol 4-kinase” (J Med Chem, 1990).

How the values were obtained:
[1] = molecular target: T1, Phosphatidylinositol 4-kinase, PI4K (Homo sapiens, UniProt Q9BTU6+Q8TCG2+Q9UBF8+P42356); test: Binding affinity (Ki) against human phosphatidylinositol 4-kinase; format: protein assay
Summary of the method: (§1)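 Human erythrocyte plasma membranes (0.36 mg protein) were incubated with PI (0.12 mM, [2-3H]PI tracer), ATP at 100 µM, ouabain, vanadate, DTT, 0.6% Triton X-100, MgCl2, EGTA, KCl/NaCl and HEPES pH 7.4 for 10 min at 30 °C. Lipids were extracted and deacylated, and the aqueous phase collected. Compounds were screened at 500 µM, then IC50 fitted from single dose-response curves. Ki = IC50/(1+[S]/Km), with ATP Km 221.5 µM.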

[2] = molecular target: T1, Phosphatidylinositol 4-kinase, PI4K; format: protein assay
[3] = Vmax value was determined; format: ADME
Nc1ncnc2c1ncn2C1CCCO1 = test: (§2) Inhibition of Phosphatidylinositol 4-kinase at the ATP binding site; format: protein assay; conditions: Homo sapiens; summary of the method: as §1
[4] = system: Nc1ncnc2c1ncn2[C@@H]1O[C@H](CO)[C@@H](O)[C@H]1O; test: as §2; format: protein assay; conditions: Homo sapiens; summary of the method: as §1
Nc1[nH]cnc2ncnc1-2 = test: as §2; format: protein assay; conditions: Homo sapiens; summary of the method: as §1
[5] = system: c1ccc(CNc2ncnc3[nH]cnc23)cc1; test: as §2; format: protein assay; conditions: Homo sapiens; summary of the method: as §1
CCn1cnc2c(N)ncnc21 = test: as §2; format: protein assay; conditions: Homo sapiens; summary of the method: as §1

Molecule	Ki [1]	IC50 [2]	also measured
c1ccc(CNc2ncnc3nc[nH]c23)cc1 [6-BENZYLAMINOPURINE]	199 µM	240.4 µM	Vmax [3]: 25800 c.p.m.
Nc1ncnc2c1ncn2C1CCCCCC1	5 µM	7.2 µM	–
Nc1[nH]cnc2nc(-c3cccc4ccccc34)nc1-2	89.5 µM	129.8 µM	–
Nc1ncnc2c1ncn2-c1cccc2ccccc12	54.4 µM	78.8 µM	–
Nc1nc(N)c2[nH]c(-c3ccccc3)nc2n1	137.7 µM	199.5 µM	–
Nc1ncnc2c1ncn2Cc1ccccc1 [9-BENZYL-9H-ADENINE]	57.9 µM	84.4 µM	–
CC(C)n1cnc2c(N)ncnc21	10.3 µM	14.9 µM	–
Nc1ncnc2c1ncn2C1CCCO1 (stereo not drawn)	21.2 µM	28.2 µM	Vmax [3]: 25800 c.p.m.
Nc1ncnc2ccccc12 [4-AMINOQUINAZOLINE]	63.4 µM	91.7 µM	–
Cl.Nc1ncnc2nc(Br)[nH]c12	148.4 µM	215.3 µM	–
Nc1ncnc2c1ncn2[C@@H]1O[C@H](CO)[C@@H](O)[C@H]1O [ADENOSINE]	19.2 µM	30.3 µM	Vmax [3]: 31400 c.p.m.
Nc1ncnc2c1ncn2-c1ccccc1F	8.3 µM	11.9 µM	–
Cc1ccccc1-n1cnc2c(N)ncnc21	16.5 µM	23.6 µM	–
CCCCCc1nc2[nH]cnc(N)c-2n1	47.5 µM	68.9 µM	–
CCn1cnc2c(N)ncnc21	25.5 µM	32.4 µM	Vmax [3]: 20800 c.p.m.
Nc1ncnc2c1ncn2[C@@H]1O[C@H](COP(=O)(O)OP(=O)(O)O)[C@@H](O)[C@H]1O [ADENOSINE DIPHOSPHATE]	100.1 µM	145.3 µM	–
Nc1ncnc2c1ncn2-c1ccccc1	10.3 µM	15.4 µM	–
Nc1ncnc2c1ncn2C1CCCCC1	3.7 µM	6 µM	–
CC(C)(C)n1cnc2c(N)ncnc21	6.9 µM	10.2 µM	–
Nc1nc(N)c2nc[nH]c2n1.O=S(=O)(O)O	101.2 µM	146.8 µM	–
CC(C)(C)c1ccc(-n2cnc3c(N)ncnc32)cc1	31.7 µM	46.1 µM	–
Cc1nc2[nH]cnc(N)c-2n1	134.3 µM	195.4 µM	–
Nc1ncnc2c1ncn2-c1cccc(F)c1	17.9 µM	25.6 µM	–
CCC(CC)(CC)n1cnc2c(N)ncnc21	93.7 µM	134.1 µM	–
Cc1nc2c(N)ncnc2n1-c1ccccc1	11 µM	16.4 µM	–
COc1ccc(-n2cnc3c(N)ncnc32)cc1	15.2 µM	21.9 µM	–
Cn1c(-c2ccccc2)nc2c(N)ncnc21	24.1 µM	34.9 µM	–

Molecule	Ki [1]	IC50 [2]	also measured
Nc1ncnc2scnc12	80.6 µM	116.9 µM	–
Nc1ncnc2c1ncn2C1O[C@H](CI)[C@@H](O)[C@H]1O (stereo partly drawn)	15.9 µM	23.1 µM	–
Nc1ncnc2[nH]ncc12	99.9 µM	144.9 µM	–
Cl.Nc1[nH]cnc2nc(NCc3ccccc3)nc1-2	91.7 µM	133 µM	–
Cn1ncc2c(N)ncnc21	56.8 µM	82.5 µM	–
CC(C)(C)Cn1cnc2c(N)ncnc21	9 µM	12.8 µM	–
CC1(n2cnc3c(N)ncnc32)CCCCC1	5 µM	7.2 µM	–
Nc1ncnc2c1ncn2-c1ccc(Cl)cc1	28.2 µM	41.1 µM	–
CN(C)c1ncnc2nc[nH]c12 [DIMETHYLADENINE]	150.2 µM	218 µM	–
CC1(C)O[C@@H]2[C@H](O1)[C@@H](CO)O[C@H]2n1cnc2c(N)ncnc21	8.4 µM	12.1 µM	–
Cn1cnc2c(N)ncnc21	110.9 µM	161 µM	–
Nc1ncnc2c1ncn2C1CCCC1	6 µM	8.7 µM	–
Nc1[nH]cnc2nc(-c3ccccn3)nc1-2	52.3 µM	75.6 µM	–
Nc1ncnc2cc3ccccc3cc12	22.7 µM	33 µM	–
Nc1ncnc2c1ncn2C12CC3CC(CC(C3)C1)C2	4.1 µM	6 µM	–
CCCCCc1nc2c(N)ncnc2n1-c1ccccc1	35.8 µM	51.9 µM	–
Nc1ncnc2c1nc1n2CCCC1	35.8 µM	52.4 µM	–
Phosphatidylinositol 4-kinase, PI4K (Homo sapiens) (from UniProt Q9BTU6+Q8TCG2+Q9UBF8+P42356)	–	–	Km (Nc1ncnc2c1ncn2C1CCCO1): 262 µM; Km [4]: 179 µM; Km (Nc1[nH]cnc2ncnc1-2): 297 µM; Km [5]: 239 µM; Km (CCn1cnc2c(N)ncnc21): 257 µM
Nc1ncnc2c1ncn2-c1cccnc1	31.8 µM	46.2 µM	–
Nc1ncnc2c1nc(-c1ccccc1)n2-c1ccccc1	11 µM	16.4 µM	–
Nc1nc2ncnc-2c[nH]1 [2-AMINOPURINE]	235.4 µM	341.6 µM	–
COc1cccc(-n2cnc3c(N)ncnc32)c1	15.8 µM	22.9 µM	–
Nc1ncnc2[nH]c(-c3ccccc3)nc12	33.6 µM	48.8 µM	–
Cl.Nc1ncnc2nc[nH]c12	85.8 µM	182.6 µM	Vmax [3]: 22800 c.p.m.
Nc1ncnc2c1cnn2-c1ccccc1	11 µM	16.1 µM	–
CCCCCc1nc2c(N)ncnc2n1CCCCC	–	126.5 µM	–
